The source of these data is ChEMBL document CHEMBL1143369, “Guanidine and 2-aminoimidazoline aromatic derivatives as alpha2-adrenoceptor ligands: searching for structure-activity relationships” (J Med Chem, 2009).

Activity calls are given as the source filed them. No cut-off for these calls is given here.

In experiment [1] the target is T1, Adrenergic receptor alpha-2 (Homo sapiens, UniProt P08913+P18825+P18089).
T1 sequence (P08913 whole entry): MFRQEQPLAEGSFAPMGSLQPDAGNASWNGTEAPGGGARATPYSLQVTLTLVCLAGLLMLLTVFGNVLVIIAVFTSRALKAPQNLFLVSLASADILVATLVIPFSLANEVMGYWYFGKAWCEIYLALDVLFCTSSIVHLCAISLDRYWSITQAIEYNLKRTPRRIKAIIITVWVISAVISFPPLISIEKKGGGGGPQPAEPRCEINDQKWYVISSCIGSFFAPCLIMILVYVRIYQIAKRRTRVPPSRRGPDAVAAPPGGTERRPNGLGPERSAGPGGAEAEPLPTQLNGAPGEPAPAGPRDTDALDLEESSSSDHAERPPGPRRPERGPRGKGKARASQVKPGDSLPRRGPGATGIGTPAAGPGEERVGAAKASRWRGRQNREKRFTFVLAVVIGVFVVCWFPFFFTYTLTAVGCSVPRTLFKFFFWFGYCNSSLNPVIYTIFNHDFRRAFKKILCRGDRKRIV
T1 sequence (P18825 whole entry): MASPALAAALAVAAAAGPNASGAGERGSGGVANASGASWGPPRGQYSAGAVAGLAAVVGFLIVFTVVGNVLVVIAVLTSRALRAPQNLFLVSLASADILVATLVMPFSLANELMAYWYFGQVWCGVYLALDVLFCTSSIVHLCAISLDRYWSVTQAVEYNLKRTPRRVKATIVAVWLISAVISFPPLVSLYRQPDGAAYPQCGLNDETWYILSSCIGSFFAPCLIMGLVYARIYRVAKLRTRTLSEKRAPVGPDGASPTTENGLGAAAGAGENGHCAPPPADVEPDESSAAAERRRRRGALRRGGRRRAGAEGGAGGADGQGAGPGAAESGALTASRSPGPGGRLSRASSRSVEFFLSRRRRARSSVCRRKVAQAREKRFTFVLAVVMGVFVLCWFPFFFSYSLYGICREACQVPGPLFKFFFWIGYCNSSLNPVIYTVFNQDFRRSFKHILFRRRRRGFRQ
T1 sequence (P18089 whole entry): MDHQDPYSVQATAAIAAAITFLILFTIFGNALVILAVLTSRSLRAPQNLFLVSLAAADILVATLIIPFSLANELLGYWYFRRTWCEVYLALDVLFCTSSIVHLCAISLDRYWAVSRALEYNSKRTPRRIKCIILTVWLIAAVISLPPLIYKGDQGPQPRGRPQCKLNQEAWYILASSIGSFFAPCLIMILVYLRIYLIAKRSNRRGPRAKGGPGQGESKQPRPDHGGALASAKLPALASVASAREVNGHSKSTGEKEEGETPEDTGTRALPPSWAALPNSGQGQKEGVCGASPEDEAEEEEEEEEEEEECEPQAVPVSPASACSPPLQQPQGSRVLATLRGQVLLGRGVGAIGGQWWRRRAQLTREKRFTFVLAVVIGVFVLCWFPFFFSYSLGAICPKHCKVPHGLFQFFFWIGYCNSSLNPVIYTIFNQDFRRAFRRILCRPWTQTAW
Description: Displacement of [3H]RX821002 from alpha2 adrenoceptor in human prefrontal cortex neural membrane after 30 mins by liquid scintillation spectrometry. Type of experiment: tissue-based.

The subject of experiment [2] is Rattus norvegicus. The experiment in a line: Antidepressant activity in Sprague-Dawley rat assessed as increase in extracellular noradrenaline level in prefrontal cortex at 1 to 100 uM administered locally by microdialysis measured after every 70 mins by HPLC. Type of experiment: functional. The gist of the method: (§1)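 Male Sprague-Dawley rats (250-300 g), freely moving, with a PFC probe implanted under chloral hydrate 20-24 h earlier. Perfused with aCSF pH 7.4 at 1 µL/min. Drug dissolved in aCSF and reverse-dialysed for 70 min at each step of 1, 10 and 100 µM. Dialysate sampled every 35 min, NA measured by HPLC with amperometric detection at +650 mV. Values are % of mean of 3 basal samples, ANOVA versus aCSF controls.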

The test system of experiment [3] is Rattus norvegicus. Description: Antidepressant activity in Sprague-Dawley rat assessed as increase in extracellular noradrenaline level in prefrontal cortex at 1 uM administered locally by microdialysis measured after every 70 mins by HPLC. Type of experiment: functional, organism-based. The gist of the method: as §1
Experiment [4] deals with T1, Adrenergic receptor alpha-2. Description: Agonist activity at alpha2 adrenoceptor in human cortical membrane after 2 hrs by [35S]GTPgammaS binding assay. Type of experiment: functional, cell membranes.
The target in experiment [5] is T2, Adrenergic receptor alpha-2 (Homo sapiens) (UniProt P08913+P18825+P18089). Description: Intrinsic activity at alpha2 adrenoceptor in human cortical membrane at 0.0001 to 1000 uM after 2 hrs by [35S]GTPgammaS binding assay relative to UK-14304. It is filed as functional, cell membranes. In a few lines:
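Human postmortem PFC membranes (40 µg protein) incubated 2 h at 30 °C with 0.5 nM [35S]GTPγS in buffer of EGTA, MgCl2, 100 mM NaCl, GDP and Tris-HCl pH 7.4. Compound tested at 8 concentrations (10^-10 to 10^-3 M). Bound label collected by GF/C filtration.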

For experiment [6], the target named is T2, Adrenergic receptor alpha-2 (Homo sapiens). Description: Antagonist activity at alpha2 adrenoceptor in human prefrontal cortex neural membrane at 10 uM assessed as rightwards shift in UK-14304 EC50 by [35S]GTPgammaS binding assay. It is filed as functional, tissue-based. The gist of the method: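 Human postmortem prefrontal cortex P2 membranes (40 µg protein) incubated 120 min at 30 °C with shaking in 0.5 nM [35S]GTPγS, 1 mM EGTA, 3 mM MgCl2, 100 mM NaCl, GDP, Tris-HCl pH 7.4. Nonspecific binding with 10 µM unlabeled GTPγS.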

Experiment [7] concerns Rattus norvegicus. Description: Antidepressant activity in Sprague-Dawley rat assessed as increase in extracellular noradrenaline level in prefrontal cortex at 100 uM administered locally by microdialysis measured after every 70 mins by HPLC. It is filed as functional. In a few lines:
as §1

In experiment [8] the test system is Rattus norvegicus. The experiment in a line: Antidepressant activity in Sprague-Dawley rat assessed as increase in extracellular noradrenaline level in prefrontal cortex at 10 mg/kg, ip […] by HPLC. The following applies: route intraperitoneal. It is filed as functional.

Take `COC1(C2=NCCN2)COc2ccccc2O1` (centres undefined): the negative logarithm of the Ki (pKi) in experiment [1] was 9.04. In addition, in the experiment with Rattus norvegicus [2], the Emax worked out at 290%. The outcome with Rattus norvegicus [3] was Active.

Regarding `CCN(C)c1ccc(NC(=N)N)cc1`, in experiment [1], the negative logarithm of the Ki (pKi) is 7.12. In addition, the half-maximal effective concentration (EC50) in experiment [4] stood at 16.2 µM. The compound further returned an Emax in experiment [5] of 92%.

In turn, `CCC(CC)c1ccc(NC(=N)N)cc1` returned an EC50 in experiment [4] of 38.7 µM. Besides, the Emax in experiment [5] is 89%.

On to `CNc1ccc(NC2=NCCN2)cc1`, for which, in experiment [1], the negative-log Ki (pKi) is on record as 7.27. Also, the EC50 in experiment [4] worked out at 61.4 µM. Moreover, the maximal effect (Emax) in experiment [5] was found to be 98%.

As for `CCN(C)c1ccc(NC2=NCCN2)cc1`, the pKi in experiment [1] is recorded as 7.38. In experiment [4], this compound yielded a 50% effective concentration (EC50) of 1.9 µM. For the same compound, in experiment [5], the maximum response (Emax) stood at 103%.

Turning to `CCNc1ccc(NC(=N)N)cc1`, the negative-log Ki (pKi) in experiment [1] is 6.58. For the same compound, the result in experiment [6] was Active. In addition, the maximal response (Emax) in the experiment on Rattus norvegicus [7] was found to be 304%. The Activity with Rattus norvegicus [8] turned out to be 161%.

In the case of `CCNc1ccc(NC2=NCCN2)cc1`, the pKi in experiment [1] worked out at 6.75. The compound also showed an EC50 in experiment [4] of 59.3 µM. The compound also had an Emax in experiment [5] of 95%.

Turning to `CNc1ccc(NC(=N)N)cc1`, the negative logarithm of the Ki (pKi) in experiment [1] amounted to 6.95. Besides, the half-maximal effective concentration (EC50) in experiment [4] was found to be 82.3 µM. The maximal response (Emax) in experiment [5] is 87%.
